For orientation: pIC50 means the IC50 on a negative log10 scale, so that one unit is a factor of ten.

This is an account of results in ChEMBL document CHEMBL3877293, “Synthesis and Antineoplastic Evaluation of Novel Unsymmetrical 1,3,4-Oxadiazoles” (J Med Chem, 2016).

Experiment [1] can be described thus: Antiproliferative activity against human MCF7 cells after 72 hrs by XTT assay. The format is functional, cell-based. The settings on record: MCF7, 72 h. In short, it runs like this:
(§1)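 Cells plated at 1500–2000 per well by doubling time, treated after 24 h with a concentration series in six triplicate wells, and incubated 72 h without a medium change. XTT reagent was then added for 4 h at 37 °C and absorbance read at 490 nm. IC50 is the concentration halving absorbance versus untreated cells. Experiments run in triplicate.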
(In general: Formazan colour is commonly taken as a measure of viable cells.)

Experiment [2] in a line: Antiproliferative activity against human HeLa cells after 72 hrs by XTT assay. The format is functional, cell-based. In short, it runs like this: as §1

Structures are written as SMILES. pIC50: −log10 of the molar value.

With `Cc1[nH]c2c(c1-c1nnc(-c3ccccc3)o1)Cc1cc(Cl)ccc1-2`, the pIC50 in experiment [1] is less than 5.00; in experiment [2], 5.35.

On to `Cc1[nH]c2c(c1-c1nnc(-c3ccccc3)o1)Cc1cc(Br)ccc1-2`, for which the pIC50 in experiment [1] is 5.37; in experiment [2], 6.29.

As for `COc1cc(-c2nnc(-c3c[nH]c4c3Cc3ccccc3-4)o2)cc(OC)c1OC`, the pIC50 in experiment [1] and in experiment [2] was less than 5.00 throughout.

For `Cn1nc(-c2nnc(-c3ccccc3)o2)c2c1-c1ccccc1C2`, the negative-log IC50 (pIC50) in experiment [1] and in experiment [2] was less than 5.00 throughout.

As for `Cc1ccc2c(c1)Cc1c-2[nH]c(C)c1-c1nnc(-c2ccccc2)o1`, the values for the pIC50 in experiment [1] and in experiment [2] were less than 5.00 and 5.28, respectively.

`Clc1ccc(-c2nnc(-c3c[nH]c4c3Cc3ccccc3-4)o2)cc1Cl`: the pIC50 in experiment [1] and in experiment [2] was less than 5.00 throughout.

Turning to `Clc1cccc(-c2nnc(-c3c[nH]c4c3Cc3ccccc3-4)o2)c1`, the pIC50 in experiment [1] and in experiment [2] was less than 5.00 throughout.

With `COc1ccc2c(c1)-c1[nH]c(C)c(-c3nnc(-c4ccccc4)o3)c1C2`, the pIC50 in experiment [1] and in experiment [2] was less than 5.00 each time.

For `CC(C)(C)c1ccc(-c2nnc(-c3c[nH]c4c3Cc3ccccc3-4)o2)cc1`, the figures for the pIC50 in experiment [1] and in experiment [2] were 5.02 and 5.47, respectively.

On to `c1ccc(-c2nnc(-c3nn(-c4ccccc4)c4c3Cc3ccccc3-4)o2)cc1`, for which the pIC50 was 5.12 in experiment [1] and less than 5.00 in experiment [2].

For the compound `Cc1ccc(Cc2nnc(-c3c[nH]c4c3Cc3ccccc3-4)o2)cc1`, the pIC50 in experiment [1] is 5.37; in experiment [2], less than 5.00.

With `c1ccc2c(c1)Cc1c(-c3nnc(C4CCCCC4)o3)c[nH]c1-2`, the pIC50 in experiment [1] and in experiment [2] was less than 5.00 each time.

Turning to `Clc1ccc(Cc2nnc(-c3c[nH]c4c3Cc3ccccc3-4)o2)cc1`, the pIC50 in experiment [1] and in experiment [2] was less than 5.00 throughout.

Take `Clc1ccc(-c2nnc(-c3c[nH]c4c3Cc3ccccc3-4)o2)cc1`: the pIC50 in experiment [1] and in experiment [2] was less than 5.00 each time.

On to `c1ccc(Cc2nnc(-c3c[nH]c4c3Cc3ccccc3-4)o2)cc1`, for which the pIC50 in experiment [1] and in experiment [2] was less than 5.00 in each case.

Take `Cc1[nH]c2c(c1-c1nnc(-c3ccccc3)o1)Cc1cc(C3CC3)ccc1-2`: the values for the pIC50 in experiment [1] and in experiment [2] were 5.64 and 5.80, respectively.
